Experimental data from ChEMBL document CHEMBL1140448 (J Med Chem, 2005).

Tests used:
[1] = biological target: Somatostatin receptor type 2 (Homo sapiens, UniProt P30874); experiment: Inhibitory concentration against human somatostatin receptor type 2 in CC531 cells; assay type: cell-based
In short: (§1)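 Competitive binding on membranes (25-50 µg protein) from stably transfected cells expressing one human sst subtype: CC531 for sst2, CHO-K1 for sst3 and sst5. Stopped with ice-cold Hepes buffer pH 7.6 and centrifuged; washed pellet γ-counted. Nonspecific binding taken with 1 µM unlabeled SRIF analogue.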

[2] = biological target: Somatostatin receptor type 3 (Homo sapiens, UniProt P32745); experiment: Inhibitory concentration against human somatostatin receptor type 3 in CHO-K1 cells; assay type: cell-based; in short: as §1
Sequence of Somatostatin receptor type 3 (P32745 whole entry): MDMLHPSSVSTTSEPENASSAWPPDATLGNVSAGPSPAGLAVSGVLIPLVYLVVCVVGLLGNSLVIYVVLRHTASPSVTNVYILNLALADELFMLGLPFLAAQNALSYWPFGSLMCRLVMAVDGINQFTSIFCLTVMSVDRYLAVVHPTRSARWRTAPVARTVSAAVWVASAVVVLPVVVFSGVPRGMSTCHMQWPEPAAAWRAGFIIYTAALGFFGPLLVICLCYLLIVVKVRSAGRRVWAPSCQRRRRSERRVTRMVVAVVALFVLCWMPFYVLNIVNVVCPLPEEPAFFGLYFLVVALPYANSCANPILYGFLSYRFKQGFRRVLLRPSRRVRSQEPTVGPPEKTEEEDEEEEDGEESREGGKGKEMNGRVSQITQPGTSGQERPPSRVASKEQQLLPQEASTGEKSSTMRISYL

[3] = organism: Rattus norvegicus; experiment: Percent inhibition on PRL release from rat pituitary cells; assay type: functional, Pituitary gland cell; set-up: concentration or dose not given beside the values
In short: (§2)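 Anterior pituitaries from female Wistar rats (180-200 g) dispersed with dispase. Cells seeded at (0.5-5) × 10^5 per well in MEM with 10% FCS and attached at least 3 days. Then 4 h incubation with or without analogue plus 10 nM GHRH, four dishes per group. Rat GH and PRL measured by commercial assay; response given as % change versus untreated control dishes.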

[4] = organism: Rattus norvegicus; experiment: Percent inhibition on GH release from rat pituitary cells; assay type: functional, Pituitary gland cell; set-up: concentration or dose not given beside the values; in short: as §2
[5] = organism: Rattus norvegicus; experiment: Inhibitory concentration on GH release from rat pituitary cells; assay type: functional, cell-based; details: Pituitary gland cell; in short: as §2
[6] = organism: Rattus norvegicus; experiment: Inhibitory concentration on PRL release from rat pituitary cells; assay type: functional, cell-based; details: Pituitary gland cell; in short: as §2
[7] = biological target: Somatostatin receptor type 5 (Homo sapiens, UniProt P35346); experiment: Inhibitory concentration against human somatostatin receptor type 5 in CHO-K1 cells; assay type: cell-based; in short: as §1
Sequence of Somatostatin receptor type 5 (P35346 whole entry): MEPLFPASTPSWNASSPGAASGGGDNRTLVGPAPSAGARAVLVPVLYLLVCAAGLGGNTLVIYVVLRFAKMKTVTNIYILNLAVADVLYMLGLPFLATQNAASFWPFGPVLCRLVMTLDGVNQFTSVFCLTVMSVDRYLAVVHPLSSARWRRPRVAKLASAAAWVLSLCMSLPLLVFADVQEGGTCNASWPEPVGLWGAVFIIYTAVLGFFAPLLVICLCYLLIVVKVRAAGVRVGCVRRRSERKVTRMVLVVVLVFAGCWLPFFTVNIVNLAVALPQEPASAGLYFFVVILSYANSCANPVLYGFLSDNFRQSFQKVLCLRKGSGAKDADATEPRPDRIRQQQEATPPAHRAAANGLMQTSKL

Sequence of Somatostatin receptor type 2 (P30874 whole entry): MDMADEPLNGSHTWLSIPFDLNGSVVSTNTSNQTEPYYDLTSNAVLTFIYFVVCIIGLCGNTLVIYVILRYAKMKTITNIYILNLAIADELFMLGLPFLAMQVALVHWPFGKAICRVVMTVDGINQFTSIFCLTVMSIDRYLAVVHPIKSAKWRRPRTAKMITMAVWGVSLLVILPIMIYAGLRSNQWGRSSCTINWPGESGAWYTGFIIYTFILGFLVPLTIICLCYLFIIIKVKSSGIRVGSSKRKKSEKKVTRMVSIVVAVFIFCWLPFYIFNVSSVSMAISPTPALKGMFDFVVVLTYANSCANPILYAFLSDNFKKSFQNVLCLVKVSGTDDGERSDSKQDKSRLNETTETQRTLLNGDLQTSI

SMILES	IC50 [1] [nM]	IC50 [2] [nM]	IC50 [5] [nM]	IC50 [6] [nM]	IC50 [7] [nM]	Inhibition [3] [%]	Inhibition [4] [%]
CC(C)[C@@H]1NC(=O)[C@H](CCCCN)NC(=O)[C@@H](Cc2c[nH]c3ccccc23)NC(=O)[C@H](Cc2ccc(O)cc2)NC(=O)[C@@H](NC(=O)[C@H](N)Cc2ccc(N)cc2)CSSC[C@@H](C(=O)N[C@@H](C(N)=O)[C@H](C)O)NC1=O [listing 2 of 2 here]	–	–	–	–	–	8	-11
CC(C)[C@@H]1NC(=O)[C@H](CCCCN)NC(=O)[C@@H](Cc2c[nH]c3ccccc23)NC(=O)[C@H](Cc2ccc(O)c(I)c2)NC(=O)[C@@H](NC(=O)[C@H](N)Cc2ccc(N)c(I)c2)CSSC[C@@H](C(=O)N[C@H](C(N)=O)[C@@H](C)O)NC1=O [listing 1 of 2 here]	0.63	> 1000	0.15	0.23	–	–	–
CC(C)[C@@H]1NC(=O)[C@H](CCCCN)NC(=O)[C@@H](Cc2c[nH]c3ccccc23)NC(=O)[C@H](Cc2ccc(O)c(I)c2)NC(=O)[C@@H](NC(=O)[C@H](N)Cc2ccc(N)c(I)c2)CSSC[C@@H](C(=O)N[C@H](C(N)=O)[C@@H](C)O)NC1=O [listing 2 of 2 here]	–	–	–	–	–	29	58
CC(C)[C@@H]1NC(=O)[C@H](CCCCN)NC(=O)[C@@H](Cc2c[nH]c3ccccc23)NC(=O)[C@H](Cc2ccc(O)cc2)NC(=O)[C@@H](NC(=O)[C@H](N)Cc2ccc(N)cc2)CSSC[C@@H](C(=O)N[C@H](C(N)=O)[C@@H](C)O)NC1=O [listing 2 of 2 here]	–	–	–	–	–	20	47
CC(C)[C@@H]1NC(=O)[C@H](CCCCN)NC(=O)[C@@H](Cc2c[nH]c3ccccc23)NC(=O)[C@H](Cc2ccc(O)cc2)NC(=O)[C@@H](NC(=O)[C@H](N)Cc2ccc(N)c(I)c2)CSSC[C@@H](C(=O)N[C@H](C(N)=O)[C@@H](C)O)NC1=O [listing 2 of 2 here]	–	–	–	–	–	35	60
CC(C)[C@@H]1NC(=O)[C@H](CCCCN)NC(=O)[C@@H](Cc2c[nH]c3ccccc23)NC(=O)[C@H](Cc2ccc(O)c(I)c2)NC(=O)[C@@H](NC(=O)[C@H](N)Cc2ccc(N)c(I)c2)CSSC[C@@H](C(=O)N[C@@H](CC(=O)O)C(N)=O)NC1=O [listing 2 of 2 here]	–	–	–	–	–	15	55
CC(C)[C@@H]1NC(=O)[C@H](CCCCN)NC(=O)[C@@H](Cc2c[nH]c3ccccc23)NC(=O)[C@H](Cc2ccc(O)cc2)NC(=O)[C@@H](NC(=O)[C@H](N)Cc2ccc(N)cc2)CSSC[C@@H](C(=O)N[C@@H](CC(=O)O)C(N)=O)NC1=O [listing 2 of 2 here]	–	–	–	–	–	-9	41
CC(C)[C@@H]1NC(=O)[C@H](CCCCN)NC(=O)[C@@H](Cc2c[nH]c3ccccc23)NC(=O)[C@H](Cc2ccc(O)cc2)NC(=O)[C@@H](NC(=O)[C@H](N)Cc2ccc(N)c(I)c2)CSSC[C@@H](C(=O)N[C@@H](CC(=O)O)C(N)=O)NC1=O [listing 2 of 2 here]	–	–	–	–	–	12	17
CC(C)[C@@H]1NC(=O)[C@H](CCCCN)NC(=O)[C@@H](Cc2c[nH]c3ccccc23)NC(=O)[C@H](Cc2ccc(O)c(I)c2)NC(=O)[C@@H](NC(=O)[C@H](N)Cc2ccc(N)cc2)CSSC[C@@H](C(=O)N[C@H](C(N)=O)[C@@H](C)O)NC1=O [listing 2 of 2 here]	–	–	–	–	–	14	12
CC(C)[C@@H]1NC(=O)[C@H](CCCCN)NC(=O)[C@@H](Cc2c[nH]c3ccccc23)NC(=O)[C@H](Cc2ccc(O)cc2)NC(=O)[C@@H](NC(=O)[C@H](N)Cc2ccc(N)cc2)CSSC[C@@H](C(=O)N[C@H](CC(=O)O)C(N)=O)NC1=O [listing 2 of 2 here]	–	–	–	–	–	11	18
C[C@H](N)C(=O)NCC(=O)N[C@H]1CSSC[C@@H](C(=O)O)NC(=O)[C@H](CO)NC(=O)[C@H]([C@@H](C)O)NC(=O)[C@H](Cc2ccccc2)NC(=O)[C@H]([C@@H](C)O)NC(=O)[C@H](CCCCN)NC(=O)[C@H](Cc2c[nH]c3ccccc23)NC(=O)[C@H](Cc2ccccc2)NC(=O)[C@H](Cc2ccccc2)NC(=O)[C@H](CC(N)=O)NC(=O)[C@H](CCCCN)NC1=O [SOMATOSTATIN]	–	–	0.1	0.2	–	30	66

Second part, led by results:

IC50 [1] [nM]	IC50 [2] [nM]	IC50 [5] [nM]	IC50 [6] [nM]	IC50 [7] [nM]	SMILES	Inhibition [3] [%]	Inhibition [4] [%]
17	> 1000	–	–	–	CC(C)[C@@H]1NC(=O)[C@H](CCCCN)NC(=O)[C@@H](Cc2c[nH]c3ccccc23)NC(=O)[C@H](Cc2ccc(O)cc2)NC(=O)[C@@H](NC(=O)[C@H](N)Cc2ccc(N)cc2)CSSC[C@@H](C(=O)N[C@@H](C(N)=O)[C@H](C)O)NC1=O [listing 1 of 2 here]	–	–
18.6	> 1000	1.1	–	–	CC(C)[C@@H]1NC(=O)[C@H](CCCCN)NC(=O)[C@@H](Cc2c[nH]c3ccccc23)NC(=O)[C@H](Cc2ccc(O)cc2)NC(=O)[C@@H](NC(=O)[C@H](N)Cc2ccccc2)CSSC[C@@H](C(=O)N[C@@H](CC(=O)O)C(N)=O)NC1=O	–	–
1.6	> 1000	0.08	2.2	–	CC(C)[C@@H]1NC(=O)[C@H](CCCCN)NC(=O)[C@@H](Cc2c[nH]c3ccccc23)NC(=O)[C@H](Cc2ccc(O)cc2)NC(=O)[C@@H](NC(=O)[C@H](N)Cc2ccc(N)cc2)CSSC[C@@H](C(=O)N[C@H](C(N)=O)[C@@H](C)O)NC1=O [listing 1 of 2 here]	–	–
1.4	> 1000	0.1	0.1	–	CC(C)[C@@H]1NC(=O)[C@H](CCCCN)NC(=O)[C@@H](Cc2c[nH]c3ccccc23)NC(=O)[C@H](Cc2ccc(O)cc2)NC(=O)[C@@H](NC(=O)[C@H](N)Cc2ccc(N)c(I)c2)CSSC[C@@H](C(=O)N[C@H](C(N)=O)[C@@H](C)O)NC1=O [listing 1 of 2 here]	–	–
1.9	> 1000	–	–	2.9	CC(C)[C@@H]1NC(=O)[C@H](CCCCN)NC(=O)[C@@H](Cc2c[nH]c3ccccc23)NC(=O)[C@H](Cc2ccc(O)c(I)c2)NC(=O)[C@@H](NC(=O)[C@H](N)Cc2ccc(N)c(I)c2)CSSC[C@@H](C(=O)N[C@@H](CC(=O)O)C(N)=O)NC1=O [listing 1 of 2 here]	–	–
11	> 1000	14.8	26	54	CC(C)[C@@H]1NC(=O)[C@H](CCCCN)NC(=O)[C@@H](Cc2c[nH]c3ccccc23)NC(=O)[C@H](Cc2ccc(O)cc2)NC(=O)[C@@H](NC(=O)[C@H](N)Cc2ccc(N)cc2)CSSC[C@@H](C(=O)N[C@@H](CC(=O)O)C(N)=O)NC1=O [listing 1 of 2 here]	–	–
12	> 1000	–	–	74	CC(C)[C@@H]1NC(=O)[C@H](CCCCN)NC(=O)[C@@H](Cc2c[nH]c3ccccc23)NC(=O)[C@H](Cc2ccc(O)cc2)NC(=O)[C@@H](NC(=O)[C@H](N)Cc2ccc(N)c(I)c2)CSSC[C@@H](C(=O)N[C@@H](CC(=O)O)C(N)=O)NC1=O [listing 1 of 2 here]	–	–
6.2	> 1000	–	–	–	CC(C)[C@@H]1NC(=O)[C@H](CCCCN)NC(=O)[C@@H](Cc2c[nH]c3ccccc23)NC(=O)[C@H](Cc2ccc(O)c(I)c2)NC(=O)[C@@H](NC(=O)[C@H](N)Cc2ccc(N)cc2)CSSC[C@@H](C(=O)N[C@H](C(N)=O)[C@@H](C)O)NC1=O [listing 1 of 2 here]	–	–
1.1	> 1000	–	> 100	30	CC(C)[C@@H]1NC(=O)[C@H](CCCCN)NC(=O)[C@@H](Cc2c[nH]c3ccccc23)NC(=O)[C@H](Cc2ccc(O)cc2)NC(=O)[C@@H](NC(=O)[C@H](N)Cc2ccc(N)cc2)CSSC[C@@H](C(=O)N[C@H](CC(=O)O)C(N)=O)NC1=O [listing 1 of 2 here]	–	–
